In paper PMC2292750 (PLoS Medicine, 2008):

How the values were obtained:
[1] = system: mouse PDAC cells; type: cell-based; settings: flow cytometry
In short: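 Early-passage PDAC cells came from Kras/p53L/L mouse tumors; normal primary ductal cells came from wild-type mice. Phage (~1 × 10^12 PFU) were labeled with 0.25 mg/ml FITC for 1 h and PEG-purified. Cells were incubated with 1 μM (FITC) phage for 1 h at 37 °C, washed three times with DPBS and trypsinized. Mean fluorescence was read by flow cytometry at 10,000 cells/sample.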

[2] = system: normal human ductal cells; type: cell-based; settings: FITC-labeled phage 1 μM, 1 h at 37 °C, FACS
In short: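 Normal human ductal cells were incubated with 1 μM (FITC) FITC-labeled test phage or an unrelated control phage clone (SNLHPSD) for 1 h at 37 °C. Cells were washed three times with DPBS, trypsinized and centrifuged, then read by flow cytometry at 10,000 cells/sample. Mean fluorescence served as relative uptake.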

[3] = target: plectin-1 (Mus musculus, UniProt Q9QXS1); experiment: Competition experiment with anti-plectin-1 antibody; type: binding; settings: coincubation of anti-plectin-1 antibody and FITC-labeled phage with mouse PDAC cells, 1 h at 37 °C, versus vehicle
[4] = system: mouse PanINs and PDAC lesions, frozen sections; experiment: Binding of FITC-labeled phage to frozen mouse pancreas sections; settings: 1 μM FITC-labeled phage, 1 h at 37 °C, fluorescence microscopy, n = 3
In short: (§1)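 Frozen tissues (n = 3) were embedded in OCT, cut at 5 μm and arrayed on slides. Sections were incubated for 1 h at 37 °C with 1 μM FITC-labeled test phage or FITC-labeled control phage (no insert). They were then washed three times with PBS, fixed in 2% paraformaldehyde and imaged by fluorescence microscopy (40× objective).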

[5] = system: human PDAC; experiment: Binding of FITC-labeled phage to frozen human PDAC sections; settings: 1 μM FITC-labeled phage, 1 h at 37 °C, fluorescence microscopy
In short: as §1

Sequence of plectin-1 (Q9QXS1 whole entry): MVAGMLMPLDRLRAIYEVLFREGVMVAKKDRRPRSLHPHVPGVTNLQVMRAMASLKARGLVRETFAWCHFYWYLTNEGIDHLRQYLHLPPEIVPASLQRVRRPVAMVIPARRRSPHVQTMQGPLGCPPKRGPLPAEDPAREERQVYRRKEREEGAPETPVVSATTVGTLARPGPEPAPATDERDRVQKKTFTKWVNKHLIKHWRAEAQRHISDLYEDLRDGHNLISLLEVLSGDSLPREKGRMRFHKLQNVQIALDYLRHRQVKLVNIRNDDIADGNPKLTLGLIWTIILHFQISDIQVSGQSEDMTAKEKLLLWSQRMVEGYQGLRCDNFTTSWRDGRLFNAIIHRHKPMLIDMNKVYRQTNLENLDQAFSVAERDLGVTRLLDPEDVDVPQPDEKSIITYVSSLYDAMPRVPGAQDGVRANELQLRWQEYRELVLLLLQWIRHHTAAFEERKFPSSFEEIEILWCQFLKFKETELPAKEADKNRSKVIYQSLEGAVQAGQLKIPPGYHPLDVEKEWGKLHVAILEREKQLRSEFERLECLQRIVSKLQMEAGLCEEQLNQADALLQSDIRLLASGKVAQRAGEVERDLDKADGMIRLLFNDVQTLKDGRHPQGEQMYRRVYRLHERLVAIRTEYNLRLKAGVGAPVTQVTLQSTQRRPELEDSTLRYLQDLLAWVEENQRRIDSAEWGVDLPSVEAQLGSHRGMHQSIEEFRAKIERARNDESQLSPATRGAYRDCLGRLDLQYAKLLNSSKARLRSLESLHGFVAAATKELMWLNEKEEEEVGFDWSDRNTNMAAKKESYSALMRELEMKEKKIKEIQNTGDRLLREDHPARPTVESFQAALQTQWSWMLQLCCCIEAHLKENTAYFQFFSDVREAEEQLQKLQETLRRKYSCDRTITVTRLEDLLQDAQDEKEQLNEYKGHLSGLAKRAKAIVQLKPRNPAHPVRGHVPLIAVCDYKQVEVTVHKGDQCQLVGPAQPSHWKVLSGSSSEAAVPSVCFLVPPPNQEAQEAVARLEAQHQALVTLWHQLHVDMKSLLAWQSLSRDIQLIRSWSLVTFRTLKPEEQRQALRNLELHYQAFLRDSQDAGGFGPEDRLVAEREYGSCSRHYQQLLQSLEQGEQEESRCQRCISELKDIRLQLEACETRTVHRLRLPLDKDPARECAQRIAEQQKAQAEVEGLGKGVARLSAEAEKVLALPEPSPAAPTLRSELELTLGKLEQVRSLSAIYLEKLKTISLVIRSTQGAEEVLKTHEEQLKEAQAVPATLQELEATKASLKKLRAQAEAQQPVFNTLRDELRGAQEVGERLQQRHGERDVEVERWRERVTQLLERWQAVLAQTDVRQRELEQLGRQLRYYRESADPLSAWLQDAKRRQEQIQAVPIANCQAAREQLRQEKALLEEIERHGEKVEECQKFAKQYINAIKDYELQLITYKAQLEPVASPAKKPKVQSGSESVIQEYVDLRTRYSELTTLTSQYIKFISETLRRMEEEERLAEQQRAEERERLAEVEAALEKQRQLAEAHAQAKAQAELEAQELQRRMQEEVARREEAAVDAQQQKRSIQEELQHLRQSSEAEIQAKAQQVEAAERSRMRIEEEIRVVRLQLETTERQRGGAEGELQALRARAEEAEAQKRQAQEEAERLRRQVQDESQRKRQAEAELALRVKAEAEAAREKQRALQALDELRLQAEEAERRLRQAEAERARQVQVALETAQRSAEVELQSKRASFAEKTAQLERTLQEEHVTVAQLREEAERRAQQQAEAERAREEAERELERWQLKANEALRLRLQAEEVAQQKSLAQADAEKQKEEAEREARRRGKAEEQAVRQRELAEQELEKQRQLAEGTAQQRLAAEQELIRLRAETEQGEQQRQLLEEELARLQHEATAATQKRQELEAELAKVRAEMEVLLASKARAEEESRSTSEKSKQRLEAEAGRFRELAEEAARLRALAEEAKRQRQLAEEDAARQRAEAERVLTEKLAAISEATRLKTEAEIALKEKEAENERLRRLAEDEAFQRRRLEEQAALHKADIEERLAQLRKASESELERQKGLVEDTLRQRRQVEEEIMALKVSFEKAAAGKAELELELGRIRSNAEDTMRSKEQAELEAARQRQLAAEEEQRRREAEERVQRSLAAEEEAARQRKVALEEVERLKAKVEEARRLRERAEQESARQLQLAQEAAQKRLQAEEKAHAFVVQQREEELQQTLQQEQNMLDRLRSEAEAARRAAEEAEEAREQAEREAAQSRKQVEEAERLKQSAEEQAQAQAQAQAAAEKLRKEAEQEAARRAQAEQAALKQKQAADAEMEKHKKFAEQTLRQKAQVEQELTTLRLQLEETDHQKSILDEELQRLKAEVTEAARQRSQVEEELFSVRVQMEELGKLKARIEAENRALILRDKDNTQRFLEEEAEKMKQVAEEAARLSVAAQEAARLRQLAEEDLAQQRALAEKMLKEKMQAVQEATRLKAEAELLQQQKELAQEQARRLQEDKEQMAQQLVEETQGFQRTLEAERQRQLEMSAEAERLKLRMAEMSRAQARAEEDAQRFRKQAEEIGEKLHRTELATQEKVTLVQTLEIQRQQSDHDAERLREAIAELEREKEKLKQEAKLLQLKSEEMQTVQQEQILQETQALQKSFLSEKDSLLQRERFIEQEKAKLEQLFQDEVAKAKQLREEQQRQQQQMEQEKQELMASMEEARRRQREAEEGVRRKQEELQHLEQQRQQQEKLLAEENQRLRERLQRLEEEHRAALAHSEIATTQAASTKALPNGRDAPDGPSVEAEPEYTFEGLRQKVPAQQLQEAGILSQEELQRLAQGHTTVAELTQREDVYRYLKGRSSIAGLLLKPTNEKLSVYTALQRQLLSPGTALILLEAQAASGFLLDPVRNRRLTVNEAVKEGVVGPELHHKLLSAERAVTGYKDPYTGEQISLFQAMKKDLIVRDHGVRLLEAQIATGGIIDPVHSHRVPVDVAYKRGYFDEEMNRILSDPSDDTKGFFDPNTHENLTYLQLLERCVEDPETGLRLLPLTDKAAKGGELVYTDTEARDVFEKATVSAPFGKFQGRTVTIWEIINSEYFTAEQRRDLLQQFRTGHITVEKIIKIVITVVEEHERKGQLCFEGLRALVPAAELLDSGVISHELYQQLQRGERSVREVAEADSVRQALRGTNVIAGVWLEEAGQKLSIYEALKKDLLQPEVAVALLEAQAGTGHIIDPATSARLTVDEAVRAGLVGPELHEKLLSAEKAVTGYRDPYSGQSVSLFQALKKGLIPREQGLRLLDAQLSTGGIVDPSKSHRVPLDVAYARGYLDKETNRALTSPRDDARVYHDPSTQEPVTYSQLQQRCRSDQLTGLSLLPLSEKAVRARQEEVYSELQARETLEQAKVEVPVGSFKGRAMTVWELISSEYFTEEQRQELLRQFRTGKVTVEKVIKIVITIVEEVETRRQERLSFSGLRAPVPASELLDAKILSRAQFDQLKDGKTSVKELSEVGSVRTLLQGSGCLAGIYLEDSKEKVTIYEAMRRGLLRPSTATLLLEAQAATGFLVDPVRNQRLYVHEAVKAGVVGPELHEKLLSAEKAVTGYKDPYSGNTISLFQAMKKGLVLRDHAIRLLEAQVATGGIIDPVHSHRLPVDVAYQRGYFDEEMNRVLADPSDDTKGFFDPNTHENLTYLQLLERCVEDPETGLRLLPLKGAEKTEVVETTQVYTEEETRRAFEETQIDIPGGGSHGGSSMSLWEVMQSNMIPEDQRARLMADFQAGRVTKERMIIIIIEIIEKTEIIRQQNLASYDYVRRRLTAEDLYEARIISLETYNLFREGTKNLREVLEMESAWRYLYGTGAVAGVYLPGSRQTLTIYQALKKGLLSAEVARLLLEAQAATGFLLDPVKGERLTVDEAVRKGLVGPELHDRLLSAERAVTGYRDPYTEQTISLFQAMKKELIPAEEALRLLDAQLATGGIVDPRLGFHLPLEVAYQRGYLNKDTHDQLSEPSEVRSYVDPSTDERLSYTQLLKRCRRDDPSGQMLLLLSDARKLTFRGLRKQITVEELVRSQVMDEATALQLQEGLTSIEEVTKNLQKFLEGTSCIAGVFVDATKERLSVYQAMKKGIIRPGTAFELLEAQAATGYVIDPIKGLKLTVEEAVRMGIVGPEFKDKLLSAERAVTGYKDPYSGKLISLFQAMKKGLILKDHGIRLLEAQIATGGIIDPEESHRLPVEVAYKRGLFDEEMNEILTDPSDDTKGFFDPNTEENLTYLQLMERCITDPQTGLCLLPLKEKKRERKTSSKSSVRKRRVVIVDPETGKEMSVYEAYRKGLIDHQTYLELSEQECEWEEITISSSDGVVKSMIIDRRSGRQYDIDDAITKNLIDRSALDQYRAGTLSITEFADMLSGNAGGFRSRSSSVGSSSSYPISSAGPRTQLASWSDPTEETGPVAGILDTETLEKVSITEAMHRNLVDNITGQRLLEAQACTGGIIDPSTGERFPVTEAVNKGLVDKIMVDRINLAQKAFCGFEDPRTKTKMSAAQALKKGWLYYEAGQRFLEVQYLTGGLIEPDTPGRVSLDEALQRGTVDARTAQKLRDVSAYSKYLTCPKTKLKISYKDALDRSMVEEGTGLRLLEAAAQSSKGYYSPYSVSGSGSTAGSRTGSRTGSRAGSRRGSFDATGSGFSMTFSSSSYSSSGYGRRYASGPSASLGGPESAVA

Substance | specificity for mouse PDAC cells over normal ductal cells ([1]; FITC-labeled phage, 1 μM (FITC), 1 h at 37 °C, mean fluorescence) | specificity (ratio of clone 27/unrelated clone mean fluorescence) [2] | abrogation of binding [3] | binding to PanINs and PDAC lesions on frozen sections [4] | detection of human PDAC on frozen sections [5] | rank of affinity among fluorescein-labeled phage clones ([1]; mouse PDAC and normal ductal cells, unpublished data)
KTLLPTP [clone 27] | 112 fold | 0.85 | 96.9% | prominent binding | able to specifically detect human PDAC | 
TMAPSIK [clone 15] |  |  |  |  |  | second in affinity
